# High-throughput results from PubChem BioAssay.
# NTR1 agonist = agonists of human NTR1, primary screen, imaging, U2OS cells, beta-arrestin-GFP, high content; Neurotensin receptor type 1 (Homo sapiens), P30989; NTR1-U2OS beta-arrestin-GFP spot imaging, agonist mode; activation, % at 20 µM; 330,000 compounds, 0.17% hits;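 active = activation at or above 40% of the spot to cytoplasm intensity ratio, with at least 20 cells analyzed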
# PLCb3 inh = human PLC-beta3 inhibitors, primary screen, biochemical, fluorescence; 1-phosphatidylinositol 4,5-bisphosphate phosphodiesterase beta-3 (Homo sapiens), Q01970; Purified PLC-beta3, fluorogenic substrate; inhibition, % at 12.2 µM; 370,000 compounds, 0.18% hits; in the data active = inhibition above about 11%
# Target sequence (Q01970 whole entry, looked up): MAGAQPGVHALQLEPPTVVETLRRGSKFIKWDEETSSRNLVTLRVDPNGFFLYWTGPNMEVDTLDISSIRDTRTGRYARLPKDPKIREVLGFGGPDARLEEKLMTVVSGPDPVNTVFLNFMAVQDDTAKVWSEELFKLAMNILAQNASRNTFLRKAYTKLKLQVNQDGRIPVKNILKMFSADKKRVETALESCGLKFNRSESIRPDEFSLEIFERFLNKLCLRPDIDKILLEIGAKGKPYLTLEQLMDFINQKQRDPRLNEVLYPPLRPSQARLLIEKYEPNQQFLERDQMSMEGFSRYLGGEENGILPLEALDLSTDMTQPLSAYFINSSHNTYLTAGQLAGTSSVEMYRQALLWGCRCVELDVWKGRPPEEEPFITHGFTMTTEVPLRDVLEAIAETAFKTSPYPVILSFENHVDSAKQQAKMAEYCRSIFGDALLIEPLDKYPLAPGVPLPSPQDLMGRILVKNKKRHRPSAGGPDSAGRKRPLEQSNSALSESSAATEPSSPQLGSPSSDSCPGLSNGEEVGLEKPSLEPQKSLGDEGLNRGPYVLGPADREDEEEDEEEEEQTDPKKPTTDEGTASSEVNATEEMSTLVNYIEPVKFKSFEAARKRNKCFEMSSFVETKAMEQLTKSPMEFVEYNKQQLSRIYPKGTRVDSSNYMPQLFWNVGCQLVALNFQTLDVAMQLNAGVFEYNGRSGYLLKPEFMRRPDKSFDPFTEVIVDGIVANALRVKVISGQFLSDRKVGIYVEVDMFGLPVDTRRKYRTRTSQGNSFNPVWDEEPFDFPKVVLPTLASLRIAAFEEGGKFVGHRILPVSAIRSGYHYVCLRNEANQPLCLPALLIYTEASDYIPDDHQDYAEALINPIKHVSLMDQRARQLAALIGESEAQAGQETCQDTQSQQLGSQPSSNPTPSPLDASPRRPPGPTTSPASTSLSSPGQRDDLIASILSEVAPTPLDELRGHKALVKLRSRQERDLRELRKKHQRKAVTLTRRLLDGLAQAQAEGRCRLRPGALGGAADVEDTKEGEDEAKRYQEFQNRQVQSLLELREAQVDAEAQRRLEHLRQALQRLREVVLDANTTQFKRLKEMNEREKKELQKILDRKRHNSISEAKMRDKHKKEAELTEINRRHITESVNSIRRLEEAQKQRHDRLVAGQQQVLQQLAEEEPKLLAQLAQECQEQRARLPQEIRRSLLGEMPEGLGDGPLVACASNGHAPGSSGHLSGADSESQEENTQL
# PLC-gamma1 inh = PLC-gamma1 enzyme inhibitors, primary screen, biochemical, fluorescence, purified enzyme; 1-phosphatidylinositol 4,5-bisphosphate phosphodiesterase gamma-1 (Homo sapiens), P19174; inhibition, % at 12.2 µM; fluorogenic substrate; 370,000 compounds, 0.84% hits; AID 720700, 2013; in the data active = inhibition above about 9.5%
# Arrestin-AP2 inh = inhibitors of beta-arrestin/AP2 binding, primary screen, biochemical, GPCR trafficking, flow cytometry | 340,000 compounds, 0.31% hits | FITC-arrestin peptide / GST-AP2 beads; AP2 beta2 appendage carries R879A mutation | beta-arrestin 1 C-terminal peptide binding to AP2 beta2-adaptin appendage (human) | inhibition, % at 10 µM;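 active = inhibition above a set limit, near 3 SD of compounds lacking own fluorescence, cut at about 54% in these data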
#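 System: GST-AP2 R879A glutathione beads; medium: PBS, Tween 20 0.05%, BSA 0.1%; reagent: fluorescein-tagged arrestin peptide at 50 nM final; schedule: pre-incubation 12 min, peptide binding 1 h, room temperature; detection: flow cytometry, FL1 (488/535 nm); read-out: inhibition as reduced fluorescein signal on beads, percent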
# NTR1 ag conf = NTR1 agonists, single-dose retest, confirmation, imaging, U2OS cells, beta-arrestin-GFP, single concentration; shares compounds with NTR1 agonist; NTR1-U2OS beta-arrestin-GFP translocation imaging; activation, % at 20 µM; 480 compounds, 38% hits;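 active = mean activation at 20 µM of at least 40%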
# A number is an active result; n = inactive; x = not tested or not shown. The list is not random: actives were taken first. Their share in the collection is about 1.3%.
SMILES,NTR1 agonist,PLCb3 inh,PLC-gamma1 inh,Arrestin-AP2 inh,NTR1 ag conf
C=C(C)COc1ccc(-c2nc(N)nc(C(F)(F)F)c2-c2ccc(OC)cc2)c(O)c1,40.9,n,n,n,n
CCCCNC(=O)C1CCCN1C(=O)NCc1ccccc1OC (stereo not drawn),x,n,n,x,x
O=C(Cc1ccc(Cl)cc1)NC(=S)Nc1ccccc1N1CCOCC1,44.6,n,n,n,n
Nc1c(C(=O)Nc2ccc(S(=O)(=O)N3CCCC3)cc2)sc2nc3ccc(OC(F)(F)F)cc3cc12,87,x,x,n,n
O=C(NCCc1ccccc1)C(c1cccs1)N(C(=O)CCl)c1ccc(Cl)cc1 (stereo not drawn),69.7,n,n,n,61.2
CCCCCCCCn1c2c(c(=N)c3ccccc31)CCC2,61,n,n,n,50
O[C@H](COc1ccc(C(F)(F)F)cc1)CN1CCC(C(O)(c2ccccc2)c2ccccc2)CC1,x,n,n,x,x
O=C(/C=C/c1cccc(Cl)c1)c1nc2ccccc2[nH]1,42.4,n,n,n,72.2
Cc1cc(Oc2ccc(C#N)cc2)nc(N2CCOCC2)n1,n,n,n,n,x
COc1ccccc1CNC(=O)CN1C(=O)NC(C)(c2ccc(C)cc2)C1=O (stereo not drawn),47.0,n,n,n,n
COC(=O)COc1ccc(/C=N/NC(=O)CN(c2ccccc2OC)S(=O)(=O)c2ccccc2)cc1,75,n,n,n,76
COc1cc(/C=N/Nc2nc(-c3ccc(S(=O)(=O)N(C)C)cc3)cs2)ccc1O,70.5,n,n,n,79.2
CCOC(=O)c1c(C)n(C)c2ccc(OCC(O)Cn3nc(C)c(Br)c3C)cc12 (stereo not drawn),41,n,n,n,n
O=C1/C(=C/c2cccnc2)Oc2cc(OS(=O)(=O)c3ccccc3)ccc21,42,x,x,n,n
COC(=O)c1ccc(Cn2ccc3ccc(-c4ccc5ccn(C(=O)C6CCCCC6)c5c4)cc32)cc1,x,n,n,x,x
O=C1Nc2cc(C(=O)NCCCN3CCOCC3)ccc2S/C1=C/c1cccc(Cl)c1,43.5,n,n,n,n
O=c1[nH]c(=O)n(Cc2ccco2)c2c1C(C(F)(F)F)(C(F)(F)F)N=C(CCC1CCCCC1)N2,45.6,n,n,n,n
O=C1Nc2ccc(Br)cc2/C1=C/C1CC=CCC1 (stereo not drawn),42.1,n,n,n,n
O=C(CC1CCCC1)N1CC[C@H]2[C@H](CCCN2Cc2cc(F)cc(F)c2)C1,x,n,n,x,x
Cc1ccc(S(=O)(=O)N2CCOCC2)cc1C(=O)N(C)CCOc1ccc(Cl)cc1,n,x,x,n,x
Cc1ccccc1Cn1cc(COC(=O)N2CCOCC2)nn1,x,n,n,x,x
Cc1ccc(NC(=O)CN2CCN(c3nc(-c4ccccc4)cs3)CC2)cc1C,x,n,n,x,x
CN(C(=O)c1cccc(NC(=O)Cc2ccc(NC(=O)C3CCCN(C(=O)c4ccccc4)C3)cc2)c1)C1CC1 (stereo not drawn),x,n,n,x,x
COc1ccc(S[C@]2(C(=O)N3CCN(c4ncccn4)CC3)CC(=O)N(c3ccc4ccccc4c3)[C@@H]2c2ccc(OC)cc2)cc1,x,n,n,x,x
COc1ccccc1Cc1c(-c2ccc(Cl)cc2)nc2ccc(C)cn12,x,n,n,x,x
SMILES,NTR1 agonist,PLCb3 inh,PLC-gamma1 inh,Arrestin-AP2 inh,NTR1 ag conf
CC(C)(C)c1ccc(S(=O)(=O)NCC(=O)N2CCN(c3ncccn3)CC2)cc1,x,n,n,x,x
Cc1cccc(Nc2nc(N)c([N+](=O)[O-])c(N3CC(C)CC(C)C3)n2)c1 (stereo not drawn),46,n,n,n,n
CC1CCCCN1C(=O)Cn1nnc(-c2cccnc2)n1 (stereo not drawn),n,n,n,n,x
CN(c1ccccc1)c1nc(N)c([N+](=O)[O-])c(Nc2cccc(F)c2)n1,44.1,n,n,n,n
Oc1cccc(-c2nc3c4c(ncn3n2)-c2ccccc2CC42CCCC2)c1,43.5,n,n,n,n
COC(=O)COc1ccc(NC(=O)Cn2nc(-c3ccccc3)c3ccccc3c2=O)cc1,60.7,n,n,n,n
Nc1[nH]c(C(=O)c2ccccc2)c(-c2ccc(Br)cc2)c1C(=O)N1CCN(CCO)CC1,x,n,n,x,x
CC(C)Cn1c(N)c(C(=O)CSc2cc(Cl)ccc2Cl)c(=O)n(C)c1=O,47.7,x,x,x,47.1
CCCc1c(Cc2cccc(F)c2)ncn1CCc1ccccc1OC,x,n,n,x,x
O=C(OCc1ccc(COC(=O)c2ccc(O)cc2)cc1)c1ccc(O)cc1,45.6,x,x,n,n
COc1cccc(OC)c1OCCCCN1CCCC1,n,n,n,n,x
Brc1ccc(OCCOCCN2CCOCC2)cc1,n,n,n,n,x
C=C(C)COc1ccc(-c2[nH]ncc2-c2ccc(Br)cc2)c(O)c1,40.9,n,n,n,n
CCCCCCCCCn1c2c(c(=N)c3c1CCC3)CCCC2,72,x,x,n,79
CC(C)(C)NC(=O)C(c1cccnc1)N(C(=O)c1cccs1)c1ccc(C(C)(C)C)cc1 (stereo not drawn),x,n,n,x,x
COc1cc(C(=O)Oc2cccc(Nc3ncnc4ccccc34)c2)cc(OC)c1OC,44,n,n,n,n
CC(NCC(O)COCCC12CC3CC(CC(C3)C1)C2)c1ccccc1 (stereo not drawn),46,n,n,n,69
O=C(NCCc1ccccc1)OCc1cn(Cc2ccc(F)cc2)nn1,x,n,n,x,x
O=C1Nc2ccccc2CCc2ccccc21,n,n,n,n,x
CCCCNc1c(-c2ccc(OC)c(Sc3ccc(OC)cc3)c2)nc2ccccn12,55.8,x,x,n,71.0
CC1CCN(CCCNC(=O)c2ccc3c(=O)n(Cc4ccc(Cl)cc4)c(=S)[nH]c3c2)CC1,52.2,n,n,n,56.7
O=C1CC2c3cc(-c4cc5ccccc5o4)ccc3CCN2C(=O)CN1Cc1ccccc1 (stereo not drawn),x,n,n,x,x
CN(C)c1ccc(NC(=S)NC(=O)/C=C/c2ccc(Cl)cc2)cc1,n,n,n,n,x
O=c1c(CO)cc(CO)cc(CO)c1O,n,n,n,n,x
C=CCn1c(SCc2cccc(C(F)(F)F)c2)nnc1-c1ccc(OC)cc1,x,n,n,x,x
COc1cccc(CNC(=O)[C@H]2CCCN2C(=O)[C@H]2CCCN2C(=O)c2ccc(F)cc2F)c1,x,n,n,x,x
CCC(=O)Nc1ccc(NC(=S)Nc2ccccc2)cc1,n,n,n,n,x
O=C(OCC(=O)N1CCCC1)c1ccc(O)cc1,n,n,n,n,x
